Consider 3 compounds from ChEMBL document CHEMBL1782026, “Synthesis and biological evaluation of 1α,25-dihydroxyvitamin D(3) analogues hydroxymethylated at C-26” (2011).

Active and inactive are the calls of the source. No cut-off for these calls is given here.

Test [1] deals with MCF7. The experiment in a line: Antiproliferative activity against human MCF7 cells assessed as DNA level measured after 6 days by calorimetric analysis. The class given is functional, cell-based. The procedure, abridged:
(§1)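 MCF-7 cells in DMEM F12 with 5% FBS at 37 °C, 5% CO2, seeded at 100 000 cells/well in six-well plates. After 24 h, treated in triplicate for 6 days with graded doses or 0.1% ethanol vehicle; medium and ligand replaced every other day. DNA content by Burton assay, expressed as percent of vehicle control; three independent experiments, mean ± SD.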

The subject of test [2] is MCF7. The test is described as follows: Antiproliferative activity against human MCF7 cells assessed as DNA level at 1 nM measured after 6 days by calorimetric analysis. Format: functional. Particulars: MCF7, 144 h, read-out: GI. The procedure, abridged: as §1
Test [3] deals with MCF7. The test is described as follows: Antiproliferative activity against human MCF7 cells assessed as DNA level at 10 nM measured after 6 days by calorimetric analysis. Particulars: MCF7, 144 h, read-out: GI. The class given is functional. In short, it runs like this: as §1
Test [4] concerns MCF7. The test is described as follows: Antiproliferative activity against human MCF7 cells assessed as DNA level at 100 nM measured after 6 days by calorimetric analysis. Format: functional. The following applies: MCF7, 144 h, read-out: GI. In short, it runs like this: as §1
Test [5] relates to SW480-ADH. The test is described as follows: Induction of E-cadherin expression in human SW480-ADH cell at 10^-7 M after 48 hrs by Western blot analysis. Format: functional, cell-based. The procedure, abridged:
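SW480-ADH cells grown in RPMI with 10% FCS, GlutaMAX and penicillin/streptomycin. Treated 48 h at 10^-7 M in charcoal-treated FCS medium; controls received matching vehicle. Anti-E-cadherin Western blot with β-tubulin as loading control and ECL detection. Values are mean fold-increase from two experiments.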
On the technique in general: A western blot detects proteins with antibodies after separation by electrophoresis.

Test [6] deals with T1, Vitamin D3 receptor (Homo sapiens) (UniProt P11473).
T1 sequence (whole entry): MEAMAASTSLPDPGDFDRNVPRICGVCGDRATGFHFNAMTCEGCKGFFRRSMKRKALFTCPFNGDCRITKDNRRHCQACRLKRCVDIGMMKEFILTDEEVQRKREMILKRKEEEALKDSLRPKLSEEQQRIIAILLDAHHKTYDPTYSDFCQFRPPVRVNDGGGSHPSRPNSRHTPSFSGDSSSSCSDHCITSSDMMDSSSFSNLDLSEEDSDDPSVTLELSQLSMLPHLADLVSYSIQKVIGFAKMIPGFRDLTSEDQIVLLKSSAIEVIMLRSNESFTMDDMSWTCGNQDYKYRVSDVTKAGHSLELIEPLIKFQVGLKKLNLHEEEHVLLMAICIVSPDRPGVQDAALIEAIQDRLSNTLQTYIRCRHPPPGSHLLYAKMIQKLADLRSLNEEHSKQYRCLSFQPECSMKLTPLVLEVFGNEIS
The experiment in a line: Transactivation of human VDR transfected in human SW480-ADH cells assessed as vitamin D response element-mediated transcriptional activity measured 8 hrs post infection by luciferase reporter gene assay. Format: cell-based. In short, it runs like this: (§2)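 SW480-ADH cells, transfected in triplicate (JetPEI) with 4VDRE-DR3-tk-LUC reporter, four tandem consensus DR3 VDREs upstream of HSV tk promoter. Treated with graded concentrations in charcoal-treated FCS medium, read at 8 or 48 h. Firefly luciferase normalized to Renilla by dual luciferase assay; mean ± SD, n = 3.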

In test [7] the target is T1, Vitamin D3 receptor (Homo sapiens). The experiment in a line: Transactivation of human VDR transfected in human SW480-ADH cells assessed as vitamin D response element-mediated transcriptional activity measured 48 hrs post infection by luciferase reporter gene assay. Format: cell-based. The procedure, abridged: as §2
A general note: Reporter assays use an easily measured gene product as a stand-in for the process of interest.

The subject of test [8] is SW480-ADH. The test is described as follows: Induction of differentiation of human SW480-ADH cells to adhesive epithelial phenotype at 10^-7 M after 48 hrs by phase-contrast microscopy. Format: functional, cell-based. The procedure, abridged:
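SW480-ADH cells in RPMI/10% FCS were exposed for 48 h to 10^-7 M compound or vehicle in charcoal-treated FCS medium. Adhesive epithelial morphology was judged by phase-contrast microscopy; a representative experiment is shown.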

The target in test [9] is T1, Vitamin D3 receptor (Homo sapiens). The test is described as follows: Transactivation of human VDR transfected in african green monkey COS7 cells after 24 hrs by luciferase reporter gene assay. The class given is cell-based. Particulars: COS-7. The procedure, abridged:
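Transfected 16 h (Polyfect) with 62.5 ng WT VDR expression plasmid and 125 ng rat 24-hydroxylase promoter VDRE-luciferase. Then treated 24 h with graded concentrations in DMEM with 1% bovine growth serum, lysed, and assayed by dual luciferase; ±SD.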

For the compound `C=C1/C(=C\C=C2/CCC[C@]3(C)[C@@H]([C@H](C)CCCC(C)(C)O)CC[C@@H]23)C[C@@H](O)C[C@@H]1O` [CALCITRIOL], the “growth inhibition (GI)” value in [1] was “Dose-dependent effect”. Moreover, the inhibition of growth at 0.001 µM in test [2] was found to be 15%. The inhibition of growth at 0.01 µM in test [3] was 50%. For the same compound, the inhibition of growth at 0.1 µM in test [4] came to 66%.

As for `C=C1/C(=C\C=C2/CCC[C@]3(C)[C@@H]([C@H](C)CCC[C@@](C)(O)CCO)CC[C@@H]23)C[C@@H](O)C[C@@H]1O`, in [4], the inhibition of growth at 0.1 µM came to 53%. Also, the result in [5] and in test [8] was Active. In addition, the Activity entry in test [6] and in test [7] was “Dose-dependent effect” throughout.

As for `C=C1/C(=C\C=C2/CCC[C@]3(C)[C@@H]([C@H](C)CCC[C@@](C)(O)[C@@H](C)CO)CC[C@@H]23)C[C@@H](O)C[C@@H]1O`, the inhibition of growth at 0.1 µM in test [4] was determined as 65%. In addition, the outcome in test [5], in test [9] and in test [8] was Active. For the same compound, the Activity result in test [6] and in test [7] was “Dose-dependent effect” each time.
